What was measured:
HeLa = assay: Cytotoxicity against human HeLa cells after 48 hrs by MTT assay; assay type: functional, cell-based
Procedure, shortened: (§1)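 Cells grown in DMEM with 10% FBS at 37 °C under humidified 5% CO2. HeLa seeded at 3,000/well and HT29 at 12,500/well, then allowed 24 h before exposure to varying compound concentrations for 48 h. Viability read by MTT; IC50 values derived from duplicate experiments.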

HT-29 = assay: Cytotoxicity against human HT-29 cells after 48 hrs by MTT assay; assay type: functional, cell-based; conditions: HT-29, 48 h; procedure, shortened: as §1

SMILES: CO[C@@H]1[C@@H](OC)[C@H](C)O[C@@H](O[C@@H]2C[C@H]3O[C@@](O)(C2)[C@@H](C)C(=O)O[C@@H](/C=C/C=C/Br)C[C@@H](C)/C=C\C[C@H](O)[C@@H]3C)[C@@H]1OC
- IC50 (HeLa): 33000 nM
- IC50 (HT-29): 38000 nM

SMILES: CO[C@@H]1[C@@H](OC)[C@H](C)O[C@@H](O[C@@H]2C[C@@H]3CC[C@@H](C)[C@H](O)C[C@@](C)(CC/C=C/C=C/Br)OC(=O)C[C@](O)(C2)O3)[C@@H]1OC
- IC50 (HeLa): 9300 nM
- IC50 (HT-29): 13000 nM

SMILES: CO[C@@H]1[C@@H](OC)[C@H](C)O[C@@H](O[C@@H]2C[C@@H]3CC[C@@H](C)[C@H](O)C[C@@](C)(CC/C=C/C=C\Br)OC(=O)C[C@](O)(C2)O3)[C@@H]1OC
- IC50 (HeLa): 53000 nM
- IC50 (HT-29): > 100000 nM

SMILES: CC[C@H](C)[C@@H]1NC(=O)CNC(=O)c2csc(n2)[C@H](C(C)C)OC(=O)C(C)(C)[C@H](CCCC(C)(Cl)Cl)OC(=O)c2csc1n2 [27-DEOXYLYNGBYABELLIN A]
- IC50 (HeLa): 7.3 nM
- IC50 (HT-29): 12 nM

SMILES: CC[C@H](C)[C@@H]1NC(=O)CNC(=O)c2csc(n2)[C@H](C(C)(C)O)OC(=O)C(C)(C)[C@H](CCCC(C)(Cl)Cl)OC(=O)c2csc1n2 [LYNGBYABELLIN A]
- IC50 (HeLa): 22 nM
- IC50 (HT-29): 47 nM

SMILES: CC(C)[C@@H]1NC(=O)CNC(=O)[C@@H]2CSC(=N2)[C@H](C(C)(C)O)OC(=O)C(C)(C)[C@H](CCCC(C)(Cl)Cl)OC(=O)c2csc1n2 [LYNGBYABELLIN B]
- IC50 (HeLa): 710 nM
- IC50 (HT-29): 1100 nM

SMILES: CCCC(=O)N[C@@H](C(C)C)[C@@H](CC(=O)O[C@@H]1COC(=O)c2csc(n2)[C@@H]([C@@](C)(O)CC)OC(=O)[C@@H](C)[C@H](CCCC(C)(Cl)Cl)OC(=O)c2csc1n2)OC(C)=O [LYNGBYABELLIN J]
- IC50 (HeLa): 41 nM
- IC50 (HT-29): 54 nM

SMILES: CO[C@@H]1[C@@H](OC)[C@H](C)O[C@@H](O[C@@H]2C[C@H]3O[C@@](O)(C2)[C@H](C)C(=O)O[C@@H](/C=C/C=C/Br)C[C@@H](C)/C=C\C[C@H](O)[C@@H]3C)[C@@H]1OC [LYNGBYALOSIDE]
- IC50 (HeLa): 35000 nM
- IC50 (HT-29): 37000 nM
